Several values for one entry are separate records, joined by “and”; a condition that tells them apart may be missing. Identical values can stand only once.
Key:
[1] = target: Protein farnesyltransferase (Homo sapiens, UniProt P49354+P49356); assay: Inhibition of [3H]FPP incorporation into recombinant human K-Ras by Farnesyltransferase; assay type: protein-complex assay
How it was run: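 FTase-catalyzed incorporation of [³H]FPP into recombinant human K-Ras protein. IC50 is the compound concentration giving 50% inhibition of that incorporation.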

DLD-1 = assay: Concentration required to inhibit growth of human tumor DLD1 cell line on poly(HEMA) coated microtiter plate; assay type: functional, cell-based
How it was run: (§1)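 Anchorage-independent growth assay: cells grown on poly(HEMA)-coated microtiter plates. IC50 is the compound concentration that inhibits 50% of cell growth.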

Rat1 [2] = assay: Inhibition of anchorage-independent growth by 90% in human H-ras-transformed RAT1 cells in soft agar; assay type: functional; details: Rattus norvegicus
How it was run: (§2)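 RAT1 cells transformed with human H- or K-ras were suspended in soft agar to measure colony formation. IC90 is the concentration inhibiting anchorage-independent growth by 90% relative to vehicle-treated control. Values are reported as ranges.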

Rat1 [3] = assay: Inhibition of anchorage-independent growth by 90% in human K-ras-transformed RAT1 cells in soft agar; assay type: functional; details: Rattus norvegicus; how it was run: as §2
[4] = target: Geranylgeranyl transferase type I (Homo sapiens, UniProt P49354+P53609); assay: Inhibition of [3H]GGPP incorporation into recombinant human RhoA by Geranylgeranyl transferase type I; assay type: protein-complex assay
How it was run: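 GGTase I-catalyzed incorporation of [³H]GGPP into recombinant human RhoA protein. IC50 is the concentration giving 50% inhibition.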

Mus musculus [5] = assay: Tumor growth inhibition against subcutaneously injected H-ras Rat1 cells in female nude mice after continuous infusion of 1.4 mg/kg/day; assay type: functional; details: route subcutaneous
How it was run: (§3)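 Female nude mice were injected subcutaneously with H- or K-ras-transformed RAT1 cells. Treatment began 24 h later with vehicle (50% DMSO/water) or compound, n = 8–10, for about 14 days. Dosing was once-daily subcutaneous injection or continuous sc infusion by implanted Alzet osmotic pump. Tumor growth inhibition is relative to vehicle controls.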

Mus musculus [6] = assay: Tumor growth inhibition against subcutaneously injected H-ras-Rat1 cells in female nude mice after continuous infusion of 14 mg/kg/day; assay type: functional; details: route subcutaneous; how it was run: as §3
Rat1 [7] = assay: Highest concentration compatible with 80% cell survival in cultured RAT1 cells; assay type: functional; details: Rattus norvegicus
How it was run: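 Normal RAT1 cells in culture, with viability read by MTT staining. The value is the highest compound concentration compatible with 80% cell survival.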

Rat1 [8] = assay: Inhibition of anchorage independent growth of H-ras-transformed RAT1 cells on poly(HEMA) coated microtiter plate; assay type: functional, cell-based; details: Rattus norvegicus; how it was run: as §1
MCF7 = assay: Concentration required to inhibit growth of human tumor MCF-7 cells line on poly(HEMA) coated microtiter plate; assay type: functional, cell-based; how it was run: as §1
Rat1 [9] = assay: Inhibition of anchorage-independent growth by 90% of human K-ras-transformed RAT1 cells in soft agar; assay type: functional; details: Rattus norvegicus; how it was run: as §2

How did the IC50 [1] turn out when `CCCC[C@H]1CN(C(=O)c2cccc3ccccc23)CCN1Cc1cncn1Cc1ccccc1` was run?
The IC50 was 495 nM.

`CCCC[C@H]1CN(C(=O)c2cccc3ccccc23)CCN1Cc1c[nH]cn1` was tested. Which IC50 [1] did it give?
Its IC50 is 7300 nM.

Which IC50 [1] does the source give for `C[C@@H]1CN(c2cccc(Cl)c2)C(=O)CN1Cc1cncn1Cc1ccc(C#N)cc1` here?
The IC50 was 80 nM.

With `CCCC[C@H]1CN(c2cccc(Cl)c2)C(=O)CN1Cc1cncn1Cc1ccc(C#N)cc1` as the molecule, how does the IC50 [1] read?
Its IC50 is 0.11 nM.

For `CCS(=O)(=O)C[C@@H]1CN(c2cccc(Cl)c2)C(=O)CN1Cc1cncn1Cc1ccc(C#N)cc1`, which IC50 (DLD-1) is on record?
Its IC50 is 1500 nM.

What about the IC50 [1] of the same molecule?
The IC50 was 0.18 nM.

And the IC90 (Rat1 [2])?
The IC90 was 30 nM.

And the IC90 (Rat1 [3])?
Its IC90 is 1000 nM.

And the IC50 [4]?
Its IC50 is > 100000 nM.

What about the Tumor growth inhibition (Mus musculus [5]) of the same molecule?
The Tumor growth inhibition was 73%.

What about the Tumor growth inhibition (Mus musculus [6]) of the same molecule?
Its Tumor growth inhibition is 100% and 60%.

And the IC20 (Rat1 [7])?
Its IC20 is > 100000 nM.

What about the IC50 (Rat1 [8]) of the same molecule?
Its IC50 is 8 nM.

And the IC50 (MCF7)?
Its IC50 is 5 nM.

Which results are given for `CCCC[C@H]1CN(c2cccc(C)c2C)C(=O)CN1Cc1cncn1Cc1ccc(C#N)cc1`?
IC50 [1]: 0.44 nM; IC90 (Rat1 [2]): 100 nM; IC50 [4]: 10000 nM; IC20 (Rat1 [7]): 25000 nM; IC50 (Rat1 [8]): 28 nM; IC90 (Rat1 [9]): 2500 nM

For `CCCC[C@H]1CN(C(=O)c2cccc3ccccc23)CCN1Cc1cncn1Cc1ccc(C#N)cc1`, which IC50 [1] is on record?
Its IC50 is 21 nM.

How did the IC50 [1] turn out when `C[C@H]1CN(c2cccc(Cl)c2)C(=O)CN1Cc1cncn1Cc1ccc(C#N)cc1` was run?
Its IC50 is 9 nM.

With `CCCC[C@H]1CN(C(=O)c2cccc3ccccc23)CCN1C[C@@H](N)S` as the molecule, how does the IC50 [1] read?
The IC50 was 1 nM.

From ChEMBL document CHEMBL1132387, “N-arylpiperazinone inhibitors of farnesyltransferase: discovery and biological activity” (J Med Chem, 1999)
